Legend:
Assay type in all cases: physicochemical
Conditions in all cases: pH 7.4, 2 h
[1] = […] peak time for H2S release in pH 7.4 PBS buffer containing 10% THF incubated for 2 hrs at room temperature in presence of cysteine by methylene blue based UV-Vis spectrometry
Outline: (§1)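 Donor (30 mM THF stock; 0.1 mM final) was added to PBS (pH 7.4, 50 mM)/THF 9:1 containing the stated thiol, at room temperature for 2 h. 1.0 mL aliquots were taken periodically into methylene blue cocktail (zinc acetate, N,N-dimethyl-p-phenylenediamine in HCl, FeCl3 in HCl) and reacted 15 min. Absorbance was read at 670 nm and H2S quantified against a Na2S calibration curve; peak concentration and peak time were recorded.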

[2] = […] peak time for H2S release in pH 7.4 PBS buffer containing 10% THF incubated for 2 hrs at room temperature in presence of 1 mM GSH by methylene blue based UV-Vis spectrometry; outline: as §1
[3] = GSH-induced H2S release assessed as peak H2S level in pH 7.4 PBS buffer containing 10% THF incubated for 2 hrs at room temperature in presence of cysteine by methylene blue based UV-Vis spectrometry; outline: as §1
[4] = GSH-induced H2S release assessed as peak H2S level in pH 7.4 PBS buffer containing 10% THF incubated for 2 hrs at room temperature in presence of 1 mM GSH by methylene blue based UV-Vis spectrometry; outline: as §1

Row | SMILES | Time [1] [min] | Time [2] [min] | Activity [3] [µM] | Activity [4] [µM]
1 | CCCC(=O)NSC(=O)c1ccccc1 | 60 | 60 | 45.9 | 58.3
2 | CC(C)(C)C(=O)SNC(=O)c1ccccc1 | 80 | 90 | 37.5 | 48.1
3 | CC(C)C(=O)SNC(=O)c1ccccc1 | 65 | 70 | 40.7 | 58.4
4 | CC(=O)Oc1ccccc1C(=O)NSC(=O)c1ccccc1 | 60 | 60 | 35.1 | 44.5
5 | CCC(=O)NSC(=O)c1ccccc1 | 55 | 60 | 44.1 | 54.1
6 | COc1ccccc1C(=O)SNC(=O)c1ccccc1 | 60 | 80 | 29 | 34
7 | COc1cccc(C(=O)SNC(=O)c2ccccc2)c1 | 55 | 80 | 47 | 39.5
8 | Cc1ccccc1C(=O)SNC(=O)c1ccccc1 | 60 | 70 | 29.4 | 19.8
9 | CC(=O)SNC(=O)c1ccccc1 | 60 | 70 | 48.4 | 63.1
10 | O=C(NSC(=O)C1CCCC1)c1ccccc1 | 60 | 65 | 40.9 | 49.9
11 | Cc1cccc(C(=O)SNC(=O)c2ccccc2)c1 | 55 | 65 | 49.3 | 39.3
12 | CC(C(=O)SNC(=O)c1ccccc1)c1ccccc1 (stereo unspecified) | 60 | 70 | 48.2 | 55.6
13 | O=C(Cc1ccccc1)SNC(=O)c1ccccc1 | 50 | 60 | 33.4 | 47.5
14 | O=C(NSC(=O)C1CCCCC1)c1ccccc1 | 65 | 80 | 48.1 | 68.2

Next, values leading:

Row | Time [1] [min] | Time [2] [min] | Activity [3] [µM] | Activity [4] [µM] | SMILES
15 | 105 | 120 | 14.1 | 26.4 | COc1ccc(C(=O)SNC(=O)Nc2ccccc2)cc1
16 | 45 | 60 | 48.3 | 28.1 | O=C(NSC(=O)c1ccc(C(F)(F)F)cc1)c1ccccc1
17 | 60 | 60 | 45.4 | 39.8 | Cc1ccc(C(=O)SNC(=O)c2ccccc2)cc1
18 | 50 | 55 | 38.8 | 36 | COC(=O)c1ccc(C(=O)SNC(=O)c2ccccc2)cc1
19 | 75 | 90 | 18.8 | 18.5 | O=C(NSC(=O)c1ccc(F)cc1)Nc1ccccc1
20 | 110 | 120 | 10.7 | 20.9 | O=C(NSC(=O)c1ccccc1)Nc1ccc(Cl)cc1
21 | 105 | 130 | 16.5 | 20 | Cc1ccc(C(=O)SNC(=O)Nc2ccccc2)cc1
22 | 60 | 70 | 25.2 | 29.9 | O=C(NSC(=O)c1ccccc1)c1cccc(Cl)c1
23 | 55 | 65 | 38.5 | 43.3 | O=C(NSC(=O)c1ccccc1)c1ccc(F)cc1
24 | 50 | 60 | 49.4 | 31.3 | O=C(NSC(=O)c1cccc(Cl)c1)c1ccccc1
